In the library only some 1% were active in any assay of this set; here they are far more common.
Tn7 DDE FP: inhibitors of Tn7 peptide binding to fibrin DD(E), primary screen, biochemical, fluorescence polarization, human fibrin, Tn7 probe | FP displacement of FITC-Tn7 peptide from fibrin DD(E); 0% = median of compound wells per plate | inhibition, % at 8.3 µM | 370,000 compounds, 0.13% hits;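 active means inhibition above the mean of compounds falling within the control limits plus 3 SD of them, cut at about 14% in these data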;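 further: 0% = plate median of compound wells and 100% = 10 µM Aha-Tn7 peptide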
Target sequence (P02675 whole entry, looked up): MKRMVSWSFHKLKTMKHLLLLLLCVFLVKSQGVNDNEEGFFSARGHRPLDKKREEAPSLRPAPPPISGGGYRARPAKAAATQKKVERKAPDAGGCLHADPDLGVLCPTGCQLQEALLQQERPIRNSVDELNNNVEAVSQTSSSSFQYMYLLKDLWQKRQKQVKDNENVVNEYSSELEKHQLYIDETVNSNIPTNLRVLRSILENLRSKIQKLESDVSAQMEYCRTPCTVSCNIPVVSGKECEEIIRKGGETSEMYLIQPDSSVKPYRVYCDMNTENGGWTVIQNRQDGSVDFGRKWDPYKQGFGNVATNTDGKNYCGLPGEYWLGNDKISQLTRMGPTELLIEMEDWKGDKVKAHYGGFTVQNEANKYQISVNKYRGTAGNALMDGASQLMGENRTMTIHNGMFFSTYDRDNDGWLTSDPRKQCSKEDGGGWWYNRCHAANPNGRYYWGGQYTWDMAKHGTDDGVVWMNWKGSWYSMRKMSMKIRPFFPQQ
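Assay system: Human clot-derived fibrin DD(E) complex | Buffer or medium: Tris/NaCl/CaCl2 buffer, pH 7.8 | Repeats: One replicate per compound | Benchmarks: Aha-Tn7 high control | Measure: % inhibition scaled between sample-field median and high-control FP | Schedule: 10 min plus 3 h, room temperature | Signal: Fluorescence polarization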
Neddylation inh: inhibitors of cullin neddylation, primary screen, biochemical, TR-FRET, uHTS, NAE and Ubc12. AID 651699, 2012. inhibition, % at 25 µM. 360,000 compounds, 0.58% hits. NEDD8-conjugating enzyme Ubc12 (Homo sapiens) + NEDD8-activating enzyme E1 regulatory …; in the data active means inhibition above about 36%
PKA-R2B act: activators of PKA-R2B holoenzyme, primary screen, biochemical, fluorescence polarization, Cy5-IP20, human; cAMP-dependent protein kinase catalytic subunit beta (Homo sapiens) + cAMP-dependent …; PKA-R2B holoenzyme dissociation; R2B truncated from residue 108, S112A mutant; 0% DMSO only, 100% 113 µM cGMP; activation, % at 11.4 µM; 340,000 compounds, 0.079% hits;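 active means activation above a cutoff set at the mean over all compounds plus 3 SD, cut at about 18% in these data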;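 further: higher means more holoenzyme dissociation and a rise in polarization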
DDE Tn6 FP inh: inhibitors of Tn6 peptide binding to fibrin DD(E), primary screen, biochemical, fluorescence polarization, human fibrin, Tn6 probe | Fibrinogen beta chain (Homo sapiens), P02675 | Fibrin DD(E) TRITC-Tn6 fluorescence polarization displacement | inhibition, % at 8.3 µM | 370,000 compounds, 0.21% hits | AID 720509, 2013;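 active means inhibition above a per-campaign cutoff: mean of compounds within control limits plus 3 SD, cut at about 15% in these data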;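 further: 0% = median of all compound wells on the plate and 100% = blocking peptide control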
PKA-R1A activ: activators of PKA-R1A holoenzyme, primary screen, biochemical, fluorescence polarization, Cy5-IP20, bovine R1A, mouse PKAc; cAMP-dependent protein kinase type I-alpha regulatory subunit (Bos taurus) + …; PKA-R1A dissociation; scaled: DMSO 0%, 113 µM cGMP 100%; activation, % at 11.4 µM; 340,000 compounds, 0.083% hits; AID 504707, 2011;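 active means percent activation above the mean of all tested compounds plus 3 SD, cut at about 19% in these data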;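 further: higher means more PKAc released from R1A so a rise in polarization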
DDE Tn6 FP ctr: counter-screen hit for Tn6 peptide-fibrin DD(E) binding disruption; TRITC-Tn6 fluorescence polarization displacement; 0% = median of compound wells, not DMSO; inhibition, % at 8.3 µM; 680 compounds, 2% hits; shares compounds with DDE Tn6 FP inh;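 active means inhibition above the mean of test compounds lying between the control limits plus 3 SD of those, cut at about 14% in these data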;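 further: 0% = median of compound wells and 100% = wells with Aha-Tn7 blocking peptide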
DDE Tn6 confirm: inhibitors of Tn6 peptide binding to fibrin DD(E), confirmation, biochemical, fluorescence polarization, human fibrin, Tn6 probe | 680 compounds, 10% hits | inhibition, % at 8.3 µM | shares compounds with DDE Tn6 FP inh | FP displacement of TRITC-Tn6 peptide from DD(E); 0% = per-plate median of test wells | AID 720631, 2013;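 active means inhibition above the mean of compounds lying within the control limits plus 3 SD, cut at about 16% in these data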;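 further: 100% = high control wells holding a competing inhibitor peptide at 10 µM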
Numbers without * were called inactive; i = inactive; x = not tested or not shown.

SMILES	Tn7 DDE FP	Neddylation inh	PKA-R2B act	DDE Tn6 FP inh	PKA-R1A activ	DDE Tn6 FP ctr	DDE Tn6 confirm
Cc1cc(C)n(CC(O)Cn2c(C)c(C)c3ccccc32)n1 (stereo unspecified)	3.3	11.8	-7.2	18.6*	-4.8	-2.2	0.6
CCOC(=O)[C@@]12CCC3=C1N(CCC3)C(=O)[C@H](CC(=O)NCCCN1CCCC1=O)C2	-0.3	x	x	-0.2	x	x	x
COc1ccccc1CCn1cnc(-c2cccc(F)c2)c1C(C)C	-2.8	x	x	4.1	x	x	x
O=S(=O)(c1ccccc1)c1cnn(-c2ccccc2)c1-c1ccc(Cl)cc1	4.0	7.6	-1.2	16.1*	10.8	3.5	-6.2
O=C1OC(c2ccccc2)(c2ccccc2)c2ccsc21	-2.9	-0.8	-4.3	16.2*	-6.3	-2.2	-12.6
Cc1ccc(-c2csc3nc4cc(C(=O)NC5CCC(O)CC5)ccc4c(=O)n23)cc1 (stereo unspecified)	-1.6	20.1	5.9	17.3*	6.1	-7.0	-13.7
O=C(OCc1cn(Cc2cccc(C(F)(F)F)c2)nn1)N1CCOCC1	-0.8	x	x	0.4	x	x	x
O=CNc1cc(-c2ccc(C(=O)NC3CC3)cc2)cn2c(-c3ccccc3)cnc12	-0.5	8.6	x	4.7	x	x	x
COc1ccc(CNc2ncnc3cc(Cl)ccc23)cc1OC	2.8	-2.6	-15.6	15.8*	-3.1	-9.3	-5.9
COC1=CC(=O)OC(c2ccc(C(F)(F)F)cc2)C1 (stereo unspecified)	8.9	-2.4	x	16.0*	x	1.1	-5.0
C[n+]1c(-c2ccccc2)cc2c(=Cc3ccccc3)c3ccccc3n21	-3.1	x	8.1	16.5*	0.6	2.8	0.5
O=C(Nc1ccc(F)cc1)Nc1nc2ncccn2c1-c1ccc(F)cc1	-5.6	x	x	8.6	x	x	x
COc1ccc(OCC(=O)Nc2cc3c(cc2C(=O)O)OCCCO3)cc1	7.4	16.4	8.5	16.6*	-6.4	5.1	0.5
COc1ccc(CNC(=O)O[C@H]2CC[C@@]34CCCN3C(=O)CCC[C@H]4[C@H]2C)cc1	-3.1	x	x	-1.3	x	x	x
Cc1ccc2[nH]c(=O)c(-c3noc(C(C)C)n3)cc2c1	-2.4	37.6	4.1	17.2*	1.2	-0.8	-5.0
CCOC(=O)c1sc2nc3n(c(=O)c2c1C)CCCCC3	0.2	-2.2	-14.8	-0.6	-2.1	x	x
O=C(Cn1c(=O)[nH]c2ccsc2c1=O)N1CCN(c2ccc(F)cc2)CC1	0.7	x	x	15.5*	x	2.1	-2.5
Oc1ccc(C[C@H]2CNC(=S)N2C[C@H]2CCCN2C[C@H](Cc2ccccc2)N2C[C@H](Cc3ccc(O)cc3)N(CCc3ccccc3)C2=S)cc1	3.4	2.7	x	17.4*	x	-1.5	-10.4
CC(C)(C)OC(=O)NC1CCN(c2nc(-c3ccc(Br)cc3)cs2)CC1	-2.0	x	x	0.6	x	x	x
Cc1ccccc1NS(=O)(=O)c1ccc(OCCNS(C)(=O)=O)cc1	1.1	8.5	-5.6	17.4*	-5.5	-7.7	-12.7
COc1ccc(CN(C)CC(=O)Nc2ccccc2C(=O)NC2CC2)cc1	5.0	-13.1	-1.4	1.4	-2.0	x	x
N#CC(C#N)=C1C=C2C=C(N3CCCCCC3)CCC2CC1 (stereo unspecified)	-7.0	i	-3.6	18.5*	4.5	53.3*	10.4
Cc1cc(C)n2nc(SCC(=O)N(C)c3c(N)n(Cc4ccccc4)c(=O)[nH]c3=O)nc2n1	x	-14.0	-2.5	x	-5.1	x	x
COc1ccc(NC(=O)c2c[nH]c(=O)n(-c3ccc(C)c(C)c3)c2=O)cc1OC	-7.2	0.3	-6.5	-10.6	4.6	x	x
Cc1cc2ccccn2c1C(=O)c1cccc([N+](=O)[O-])c1	2.6	-34.7	5.1	4.7	8.1	x	x
SMILES	Tn7 DDE FP	Neddylation inh	PKA-R2B act	DDE Tn6 FP inh	PKA-R1A activ	DDE Tn6 FP ctr	DDE Tn6 confirm
CCn1c(=S)sc2c(=O)n(-c3ccccc3)c(=S)[nH]c21	4.1	-6.0	4.9	17.9*	-4.1	7.5	-15.4
CC(=O)N1CCc2cc(S(=O)(=O)NCCC(=O)NCc3ccccc3)ccc21	1.0	x	x	17.6*	x	0.7	-0.2
O=C(Cn1c(-c2cncs2)nc2ccccc21)NC1CCCCC1	-12.0	x	x	0.0	x	x	x
CC(C)CCNC(=O)C1CCCN(C(=O)c2ccc3c(c2)NC(=O)CS3)C1 (stereo unspecified)	-13.4	x	x	0.3	x	x	x
CC(C)C1OC2(C)OC(=N)C1(C#N)C(C#N)(C#N)C2c1ccccc1 (stereo unspecified)	9.3	x	-0.7	20.2*	-1.7	-2.9	2.4
Cc1ccc(C)c(N(CC(=O)NC2CCCCC2)C(=O)c2snc(C(N)=O)c2N)c1	-4.3	x	-9.2	-0.3	-8.6	x	x
COc1cccc(-c2cccc3c4c([nH]c23)[C@@H]2C[C@H]3[C@@H](C(=O)N2CC4)[C@H](C)ON3C)c1	-2.9	x	x	-4.4	x	x	x
Oc1ccc(C[C@H]2CNC(=S)N2CC2CCCN2C[C@H](Cc2ccc(O)cc2)N2C[C@H](Cc3ccc(O)cc3)N(CC3CCCCCC3)C2=S)cc1 (stereo partly specified)	8.5	-14.2	1.0	31.0*	4.3	-2.5	-0.7
O=C(N[C@@H](Cc1ccccc1)C(=O)OCC(=O)N1CCOCC1)c1cccs1	-0.7	0.2	-10.3	17.8*	1.1	3.0	-5.3
CCCN1CCN(C(=O)Nc2ccc(OCC)cc2)CC1	-2.2	-8.5	2.1	15.2*	-1.6	-2.7	-2.5
CC1CC(C)CN(S(=O)(=O)c2ccc3c(c2)oc(=O)n3CC(=O)N(C)Cc2ccccc2)C1 (stereo unspecified)	2.7	0.5	-13.7	15.2*	-6.4	0.5	-4.2
CCOc1ccc(NC(=O)N2CCN(Cc3ccc4c(c3)OCO4)CC2)cc1	2.2	5.5	-12.9	4.4	-1.3	x	x
S=C(Nc1ccc(I)cc1)OC1CCC12CCC(c1ccccc1)CC2 (stereo unspecified)	5.8	x	x	1.1	x	x	x
